Results taken from ChEMBL document CHEMBL4513216, “Probing the Open Global Health Chemical Diversity Library for Multistage-Active Starting Points for Next-Generation Antimalarials” (ACS Infect Dis, 2020).

Assay: Toxicity liver stage against HepG2, at 10uM
Format: cell-based
Design: test concentration 10 uM, cell line HepG2-A16-CD81EGFP
Settings: human, HepG2-A16-CD81EGFP cells; read-out: INHIBITION
Summary of the method: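 Uninfected HepG2-A16-CD81EGFP cells, 3 × 10^3 per well, 1536-well, plated on prespotted compound at 10 μM final, parasite-free screening media added to match infected plates; puromycin 10 μM positive, DMSO 0.5% negative; run in parallel with 48 h PbLuc assay at 37 °C, 5% CO2; viability by CellTiter-Glo luminescence, normalized to controls.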

SMILES	cytotoxicity at 10 µM [%]
O=c1c2ccccc2nc2n1C(CSc1ccc(Cl)cc1)CN2 (configuration not stated)	9.38
Cc1cccc(CNC(=O)C2CCC(=O)N(Cc3ccccc3F)C2)n1 (configuration not stated)	-3.75
COc1ccc2c(c1)nc1n2[C@@H](CNC(=O)c2cccnc2)COC1	-3.74
Cc1ccccc1NC(=O)Nc1c[nH]c(=O)[nH]c1=O	3.54
CCN1CCC(=O)N(C)Cc2cc(F)ccc21	9.78
NCCC(Cc1ccccc1)c1ccco1 (configuration not stated)	0.45
COc1ccc2nnc(CCC(=O)Nc3nc4c(s3)CCCCC4)n2n1	4.98
COc1ncccc1C(=O)N1CC(c2nc(-c3ccco3)no2)C1	4.91
COC(=O)N1CCc2ccccc2C1C(=O)NCc1ccncc1 (configuration not stated)	-4.83
CN(C)CC1CSCCCN1C(=O)c1ccc(-n2cccc2)cc1 (configuration not stated)	10
COC(C)(CNS(=O)(=O)c1cn(C)cn1)c1ccccc1F (configuration not stated)	-8.39
COc1ccc(CC(=O)N2CCC3(CC2)CCN(CC(C)C)C3=O)cc1	1.11
O=C(c1cc(-c2ccn(CC3CC3)n2)n2ccccc12)N1CCOCC1	9.76
CCN(CC)[C@@H]1CN(Cc2cnn(C)c2)[C@@H]2COC[C@H]12	8.61
O=C(C1CC=CC1)N1CC[C@H]2[C@@H]1CCC(=O)N2c1ccccc1	8.88
N#Cc1cnc2ccccc2c1N1CCC(C(=O)O)CC1	4.28
CCN(CC)CCCNC(=O)c1nn(CC)cc1Cl	10.8
CC(=O)NCCCn1ncc2c(C)cccc21	9.68
CCC(=O)N1CCC(c2nc(N3CCOCC3)ncc2S(C)(=O)=O)CC1	3.65
Cc1cccc(Nc2ccc(C3CCN(Cc4ncc[nH]4)CC3)nc2)n1	-2.83
Cc1c(CN2CCCC(n3c(=O)oc4ccccc43)C2)cnn1C (configuration not stated)	6.62
Nc1cccc(C2CN(C(=O)CN3CCOCC3)CCO2)n1 (configuration not stated)	-8.83

SMILES	cytotoxicity at 10 µM [%]
O=C(NCCCN1CCOCC1)Nc1cnc2cc(Cl)ccc2c1O	1.29
O=C(c1cnco1)N1C[C@@H]2CC[C@H](Oc3ccccc3F)[C@@H]2C1	5.22
COCCN1C(=O)CO[C@H]2CN(Cc3c[nH]nc3-c3ccccc3)C[C@@H]21	-4.04
Cc1noc(C)c1CN(C)C(=O)C1CCCCN1S(C)(=O)=O (configuration not stated)	5.04
O=C(CC1OCCc2ccccc21)NCC1(O)CCCCC1 (configuration not stated)	1.07
CCOC(=O)NC1CCCN(c2cncc(Br)c2)C1 (configuration not stated)	-46.4
Cc1cc(Cn2cc(C#N)c(=O)c3ccccc32)no1	5.76
CC(=O)NCCCSC1CCN(c2ccccc2Cl)C1=O (configuration not stated)	-9.04
COCCS(=O)(=O)N1CCN(c2cccc(O)c2)CC1	5.33
CC(C)Cc1nnc(NC(=O)NC(CCO)c2cccs2)s1 (configuration not stated)	0.191
O=C(CCN1CCC(C(=O)c2cc(F)ccc2F)CC1)NC1CCCC1	4.76
CC(C)S(=O)(=O)NC(=O)c1cc(-c2cccc(Cl)c2)no1	10
Cc1nn(C)c(N2CCOCC2)c1CNC(C)c1ccccn1 (configuration not stated)	-10.7
Cc1cc(F)ccc1-n1cc(O)c(C(=O)NCC[S+](C)[O-])n1 (configuration not stated)	9.38
COC(=O)N1CCC(NC2CCSCC2)C1 (configuration not stated)	-8.23
Cc1nnc2n1CCN(C(=O)CN1C(=O)C(C)Oc3ccccc31)C2 (configuration not stated)	-0.905
Cc1cc(Br)ccc1C(=O)N(C)CCNS(C)(=O)=O	-54.1
COCC(C)N(C)C(=O)NC1CCN(S(C)(=O)=O)CC1 (configuration not stated)	5.36
Cc1cccc(N(CC(=O)N2CCCCC2)Cc2ccno2)c1	3.1
COc1ccc(S(=O)(=O)NC(=O)c2ccccc2F)cc1OC	-2.72
Cn1cc(C(=O)N[C@@H]2CN(Cc3ccoc3)[C@@H]3CCCO[C@@H]32)cn1	-104
CC(C)CNC(=O)[C@H]1CCS(=O)(=O)[C@@H]2CN(c3ncccn3)C[C@H]12	-110

SMILES	cytotoxicity at 10 µM [%]
Cc1cnc(N2CCC3(C2)CN(S(=O)(=O)C2CC2)C3)nc1	-106
CS(=O)(=O)N[C@@H]1CCO[C@]2(CCN(C(=O)c3cscn3)C2)C1	-67.2
CCS(=O)(=O)N1CC[C@H]2O[C@@H](c3nnc(C)o3)CC[C@H]21	-63.7
Cc1ccc(N2C[C@H](C(=O)N3CCOCC3)[C@@H]3CCO[C@@H]3C2)nn1	-66.8
CN(C)CC(=O)N1Cc2ncn(C)c2C(COCC2CCOCC2)C1 (configuration not stated)	-71
Cn1ncc2c1C(COCC1CC1)CN(Cc1ccoc1)C2 (configuration not stated)	-1.21
O=C(C1CCOCC1)N1CC[C@H]2C[C@@H](c3ccncn3)O[C@@H]2C1	-0.748
O=C(c1ccncc1)N1CCC2(CC1)CC(Oc1cccnc1)CO2 (configuration not stated)	-3.66
COc1cc(CN(Cc2ccccn2)CC(C)C)cc2c1OCO2	-16
CC/C(C)=C/CCN1CCN(C)C2(CCNC(=O)CC2)C1 (configuration not stated)	-48.2
CCN(Cc1nccn1C)C(=O)c1ccc(NCC(C)C)nc1	-2.2
O=C(NCc1cc2n(n1)CCCN(Cc1ccc(Cl)s1)C2)C1CCC1	5.46
NC(=O)N1CCCC(C(=O)N2CCN(c3nsc4ccccc34)CC2)C1 (configuration not stated)	7.86
C[C@@H]1CN(C(=O)c2c[nH]c(=O)c(Cl)c2)CC[C@@]1(O)C1CCOCC1	1.09
CCc1ncc(C(=O)NCC2CCN(Cc3ccncc3)CC2)cn1	8.12
Cc1c(CN2CC[C@@H](N3CCC(O)CC3)[C@H](O)C2)[nH]c2ccc(Cl)cc12	-3.96
CN1CCC2(CCC1=O)CCN(C(=O)Cc1ccc(O)c(F)c1)CC2	-8.99
COc1cccc([C@H]2CN(CCCS(=O)(=O)N(C)C)C[C@@H]2N)c1	-1.18
Cc1nccn1-c1ccc(NC(=O)C2CCCN2Cc2c[nH]cn2)cc1 (configuration not stated)	-15.2
Cc1nn2c(N3CCS(=O)(=O)CC3)cc(-c3ccccc3)nc2c1C	-6.43
O=C(NCCc1cccnc1)c1ccc2nccn2c1	-38.6
CC(C)CN1CCCn2nc(CNC(=O)Cc3cccc(O)c3)cc2C1	4.69

SMILES	cytotoxicity at 10 µM [%]
O=C(NCC(F)F)c1ccc(S(=O)(=O)NCCc2cn[nH]c2)cc1	5.5
COc1ccnc(CN2CCC=C(C(C)NC(C)=O)C2)c1OC (configuration not stated)	-8.81
Cc1cnccc1N1CCCN(C(=O)CCCc2cn[nH]c2)CC1	-30.3
CC(C)c1nccn1C1CCCN(C(=O)c2ccc3nncn3c2)C1 (configuration not stated)	-5.53
COC(=O)c1cccn1C1CCN(C(=O)c2c(C)noc2C)CC1	-11.4
COC(CNC(=O)NCc1c(C)cc(C)[nH]c1=O)c1ccccc1 (configuration not stated)	-6.12
CCOc1ccnc(N2CCN(C(=O)c3ccc(C#N)cc3)CC2)n1	-10.6
CSc1nccn1-c1ccc(C(=O)NCC2CC2)cc1	-3.67
CC(C)CCc1nc(CN2CCOC(Cn3cncn3)C2)cs1 (configuration not stated)	-6.06
CNS(=O)(=O)c1ccc(C(=O)N2CCCC2c2ccncc2)o1 (configuration not stated)	-6.23
C=C(Cl)CN(C)C1CCN(CCc2ccccn2)CC1	-2.93
Cc1ccc(-c2cc(CNC(=O)N3CCCN(C)CC3)on2)cc1	-5.19
CC1CN(CC(=O)NCc2cccs2)CCN1c1nccs1 (configuration not stated)	-12.8
Cc1cccc(C2(C(=O)NC(C)Cn3ccnc3)CC2)c1 (configuration not stated)	0.742
COc1c(C2CCCN2C(=O)c2c(C)noc2C(C)C)c(C)nn1C (configuration not stated)	8.88
Cc1cnn(CC(=O)N2CCCN(c3nc(C)cs3)CC2)c1	-4.71
COc1c(CNCc2ccc(OCC(N)=O)cc2)c(C)nn1C	-3.81
CCn1cnnc1CNC(=O)N(C)Cc1cccc(OC(F)F)c1	-3.73
COc1ccc(CNC(=O)NCCc2csc(C)n2)cn1	-7.05
Cc1nc(C)n(CC2CN(Cc3cccc4c3OCCO4)CCO2)n1 (configuration not stated)	-1.99
CCc1ncc2c(n1)CN(Cc1nc(-c3ccsc3)no1)CC2	-4.99
CCC(=O)N(C)CC(=O)Nc1ccc(Br)cn1	7.48

SMILES	cytotoxicity at 10 µM [%]
Cc1ccc(CC(=O)NCCCNS(C)(=O)=O)cc1	3.1
N#Cc1ccccc1CN1CCCCC1Cn1cncn1 (configuration not stated)	-4.13
Cc1ccc(CN2C(=O)CCC23CCC(NC2CCOC2)CC3)cc1 (configuration not stated)	-3.04
O=C(c1ccco1)N1C[C@@H]2[C@@H](C1)OCC(=O)N2Cc1cccnc1	3.04
O=C1CCC2(CCN(c3ncc(F)cn3)CC2)N1Cc1ccncc1	5.02
Cc1noc([C@H]2C[C@H]3OCC[C@H]3N(Cc3ccc(F)cc3)C2)n1	-76.4
COCC1c2c(cnn2C)CCN1Cc1ccco1 (configuration not stated)	2.32
O=C(N[C@@H]1CN[C@H]2CCCO[C@H]21)c1cccnc1	5.25
O=C(N[C@@H]1CN(c2ncccn2)C[C@@H]2CCCO[C@@H]21)c1ccncc1	2.29
Cc1cccc(CN2C[C@@H]3COC[C@]3(CNC(=O)C3CC3)C2)c1	-107
COC[C@]12COC[C@H]1CN(Cc1cc(OC)cc(OC)c1)C2	-6.33
Cc1cccc(CN2C[C@H](OCc3ccccn3)[C@H]3COC[C@H]32)n1	-92.6
Cc1ccc(N2CCCc3sc(C(=O)NCCC#N)nc32)nn1	11.6
COCC(=O)N1C[C@@H](OCc2ccncc2)[C@@H]2OCCC[C@@H]21	-0.182
Cc1cccc(CN2CCc3nnc(CN4CCCC4=O)n3CC2)n1	5.31
CN1CCS(=O)(=O)[C@@H]2CCN(C(=O)CC(C)(C)C)CC[C@@H]21	1.2
CN1C[C@H](NC(=O)c2cscn2)[C@@H]2OCCC[C@@H]21	-112
CCCSCC(=O)N1C[C@H]2CC[C@@H](C1)N(Cc1ccccn1)C2=O	3.32
O=C1Nc2ccccc2CN(CC=Cc2ccccc2)C12CCNC2 (configuration not stated)	2.96
